Data reported in ChEMBL document CHEMBL3046445, “Steroid conjugates: Synthesis and preliminary biological testing of pro-juvenoids” (2010).

How the values were obtained:
[1] = tested on: Pyrrhocoris apterus; experiment: Inhibition of metamorphosis in freshly molted Pyrrhocoris apterus (red firebug) fourth-instar nymph assessed as compound dose per individual causing reduction in metamorphosis by oral drinking assay; type: functional
In short: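 Drinking assay: compound in acetone was added to distilled water with Tween-80 at 0.025, 0.25, 2.5 and 25 per microlitre. It was offered in cotton-plugged glass vials at the end of the fourth nymphal instar, with the acetone/water/Tween-80 mixture as reference. Ten insects per concentration, three replicates, 25 ± 0.5 °C, 16L:8D, 50 ± 5% RH. Metamorphosis inhibition was scored morphologically after the last ecdysis.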

[2] = tested on: Pyrrhocoris apterus; experiment: Inhibition of metamorphosis in freshly molted Pyrrhocoris apterus (red firebug) fifth-instar nymph assessed as compound dose per individual causing reduction in metamorphosis by topical screening test; type: functional
In short: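 Topical application with a Burkhard microapplicator; acetone alone served as the reference treatment. Ten insects per dose, three replicates. Insects were held in Petri dishes at 25 ± 0.5 °C, 16L:8D, 50 ± 5% RH, and checked daily. The degree of metamorphosis inhibition was scored morphologically after the next molt. ID-50 per individual was computed from linear regression tested by ANOVA.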

Row | SMILES | ID50 [1] [µg] | ID50 [2] [µg]
1 | CCOC(=O)NCCOc1ccc(C[C@H]2CCCC[C@@H]2O)cc1 (relative stereo) | 0.5 | 0.71
2 | CCOC(=O)NCCOc1ccc(C[C@H]2CCCC[C@@H]2OC(=O)CC[C@@H](C)[C@H]2CC[C@H]3[C@@H]4[C@H](OC=O)C[C@@H]5C[C@H](OC=O)CC[C@]5(C)[C@H]4C[C@H](OC=O)[C@]23C)cc1 | 6.153 | 1.775
3 | CCOC(=O)NCCOc1ccc(C[C@@H]2CCCC[C@@H]2OC(=O)CC[C@@H](C)[C@H]2CC[C@H]3[C@@H]4[C@H](OC=O)C[C@@H]5C[C@H](OC=O)CC[C@]5(C)[C@H]4C[C@H](OC=O)[C@]23C)cc1 | 0.051 | 0.094
4 | COC(C)(C)CCC[C@H](C)C/C=C/C(C)=C/C(=O)OC(C)C [METHOPRENE] | 0.41 | 0.01
5 | CCOC(=O)NCCOc1ccc(Oc2ccccc2)cc1 [PHENOXYCARB] | 0.2 | 0.09
6 | CCOC(=O)NCCOc1ccc(C[C@@H]2CCCC[C@@H]2OC(=O)CCC(=O)O[C@H]2CC[C@@]3(C)C(=CC[C@H]4[C@@H]5CC[C@H]([C@H](C)/C=C/[C@@H](CC)C(C)C)[C@@]5(C)CC[C@@H]43)C2)cc1 | 4.989 | 0.0185
7 | CCOC(=O)NCCOc1ccc(C[C@H]2CCCC[C@@H]2OC(=O)CCC(=O)O[C@H]2CC[C@@]3(C)C(=CC[C@H]4[C@@H]5CC[C@H]([C@H](C)/C=C/[C@@H](CC)C(C)C)[C@@]5(C)CC[C@@H]43)C2)cc1 | >25 | >5
8 | CCOC(=O)NCCOc1ccc(C[C@@H]2CCCC[C@@H]2OC(=O)CC[C@@H](C)[C@H]2CC[C@H]3[C@@H]4[C@H](OC=O)C[C@@H]5C[C@H](O)CC[C@]5(C)[C@H]4C[C@H](OC=O)[C@]23C)cc1 | 0.423 | 0.062
9 | CC(COc1ccc(Oc2ccccc2)cc1)Oc1ccccn1 (configuration not stated) [PYRIPROXYFEN] | 25 | 2.3
10 | CCOC(=O)NCCOc1ccc(C[C@H]2CCCC[C@@H]2OC(=O)CC[C@@H](C)[C@H]2CC[C@H]3[C@@H]4[C@H](OC=O)C[C@@H]5C[C@H](O)CC[C@]5(C)[C@H]4C[C@H](OC=O)[C@]23C)cc1 | >25 | >5
11 | CCOC(=O)NCCOc1ccc(C[C@@H]2CCCC[C@@H]2O)cc1 (relative stereo) | 0.0012 | 0.001
